Data as given in paper PMC10329961 (Advances in Therapy, 2023).
Structures can show the parent of a compound that is named as a salt.

Key:
healthy volunteers = conditions: cited from earlier work; for pupil diameter after single instillation: healthy subjects, ref 37 (Lee et al.)
healthy adult men = test: Adverse events; assay type: in vivo, human; conditions: 8-day twice-daily instillation
Outline: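 Healthy adult men, 3 × 3 crossover: three 8-day phases separated by drug-free intervals of at least 5 days. One drop of test eye drop was given in both eyes twice daily (09:00, 21:00), with morning dose only on day 8. Subjects were inpatients from day −1 to day 9. AEs and ADRs were tallied as number and percentage of subjects.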

[1] = test system: corneal endothelial cells; assay type: in vivo, human; conditions: after instillation, days 1 and 8; none developed grade 3
[2] = test system: palpebral and bulbar conjunctivae; test: Palpebral and bulbar conjunctival hyperemia grading by slit lamp microscope; assay type: in vivo, human; conditions: day 1, score – = 0, + = 1, 2+ = 2, 3+ = 3; for palpebral conjunctival hyperemia mean ± SD grade score: administration phase 1
Outline: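 Conjunctival hyperemia was graded: – no or physiologic findings; + several vasodilatations; 2+ multiple or limbal vasodilatation; 3+ whole conjunctiva. Change from baseline per phase was averaged over both eyes and analysed by marginal model, n = 17–18.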

[3] = test system: healthy adults and patients with glaucoma; conditions: cited from earlier work

SMILES	pupil diameter after single instillation (healthy volunteers)	effect on pupil (healthy volunteers; healthy volunteers)	subjects with ADRs (healthy adult men) [%]	subjects with AEs (healthy adult men) [%]	subjects with conjunctival hyperemia as ADR (healthy adult men) [%]	subjects with conjunctival hyperemia as AE (healthy adult men) [%]	morphologic changes in corneal endothelial cells (grade) [1]	palpebral conjunctival hyperemia mean ± SD grade score ([2]; 15 min post-instillation)	palpebral conjunctival hyperemia mean ± SD grade score ([2]; 1 h post-instillation)	bulbar conjunctival hyperemia mean ± SD grade score ([2]; 1 h post-instillation)	time of peak of transient conjunctival hyperemia after instillation [3] [min]
Brc1c(NC2=NCCN2)ccc2nccnc12 [brimonidine, brimonidine tartrate]	significantly decreased	moderate miotic effect	58.8	70.6	47.1	58.8	No morphologic changes				
C[C@H]1CNCCCN1S(=O)(=O)c1cccc2cncc(F)c12 [ripasudil, ripasudil hydrochloride hydrate]	no change in pupil diameter		100.0	100.0	100.0	100.0	grade 1 or 2	1.4 ± 0.6	0.9 ± 0.7	0.9 ± 0.5	5 to 15
